Source: ChEMBL document CHEMBL5724801, “EUbOPEN Chemogenomics Library - Multiplex” (2024)
Values joined by “and” are separate entries in the source; they are usually repeats but may differ in a detail not shown here. Identical values can stand only once.

System: U2OS
Assay: Multiplex assay against U2OS
Type: toxicity, cell-based
Conditions: human
Outline: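 At seeding, live cells were stained with Hoechst33342, BioTracker Green Microtubule Cytoskeleton Dye, MitoTracker Red and Annexin V Alexa Fluor 680. After compound addition they were imaged on a CQ1 microscope at 37°C and 5% CO2, and CellPathfinder machine-learning gating sorted them into Hoechst high-intensity objects or normal cells, with normal cells further split into healthy, pyknosed or fragmented nuclei and pyknosed cells into mitotic or apoptotic. Tubulin, mitochondrial-mass and membrane-permeability phenotypes are given as per cents of cells with healthy nuclei.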

[1] = 12 h, 1 µM, compound concentration 1 uM
[2] = 12 h, 10 µM, compound concentration 10 uM
[3] = 24 h, 1 µM, compound concentration 1 uM
[4] = 24 h, 10 µM, compound concentration 10 uM
[5] = 48 h, 1 µM, compound concentration 1 uM
[6] = 48 h, 10 µM, compound concentration 10 uM

Cc1cc(-c2ccc3c(c2)CC[C@H]3N2CC3(CCN(C(=O)Cc4cn5cc(C)sc5n4)CC3)C2)ncn1 [PF-5190457]
Population Apoptotic (%) [1]: 82% and 63%
Population Fragmented Nuclei (%) [1]: 24% and 21%
Population Healthy Nuclei (%) [1]: 65% and 66%
Population Hoechst High Intensity Objects (%) [1]: 1% and 0%
Population Membrane Permeable-Phenotype (%) [1]: 7% and 4%
Population Mitochondria Different-Phenotype (%) [1]: 3%
Population Mitotic Cells (%) [1]: 17% and 36%
Population Normal (%) [1]: 98% and 100%
Population Pyknosed Nuclei (%) [1]: 9% and 11%
Population Tubulin-Different-Phenotype (%) [1]: 4% and 3%
Total Cell Count [1]: 239 and 93
Population Apoptotic (%) [2]: 61% and 71%
Population Fragmented Nuclei (%) [2]: 18% and 14%
Population Healthy Nuclei (%) [2]: 66% and 74%
Population Hoechst High Intensity Objects (%) [2]: 2% and 1%
Population Membrane Permeable-Phenotype (%) [2]: 7% and 8%
Population Mitochondria Different-Phenotype (%) [2]: 5% and 10%
Population Mitotic Cells (%) [2]: 38% and 28%
Population Normal (%) [2]: 97% and 98%
Population Pyknosed Nuclei (%) [2]: 14% and 11%
Population Tubulin-Different-Phenotype (%) [2]: 5% and 6%
Total Cell Count [2]: 238 and 126
Population Apoptotic (%) [3]: 69% and 33%
Population Fragmented Nuclei (%) [3]: 25% and 21%
Population Healthy Nuclei (%) [3]: 66% and 76%
Population Hoechst High Intensity Objects (%) [3]: 1% and 0%
Population Membrane Permeable-Phenotype (%) [3]: 8% and 6%
Population Mitochondria Different-Phenotype (%) [3]: 3% and 1%
Population Mitotic Cells (%) [3]: 30% and 66%
Population Normal (%) [3]: 98% and 99%
Population Pyknosed Nuclei (%) [3]: 8% and 2%
Population Tubulin-Different-Phenotype (%) [3]: 5% and 2%
Total Cell Count [3]: 282 and 126
Population Apoptotic (%) [4]: 67% and 84%
Population Fragmented Nuclei (%) [4]: 18%
Population Healthy Nuclei (%) [4]: 72% and 69%
Population Hoechst High Intensity Objects (%) [4]: 2% and 1%
Population Membrane Permeable-Phenotype (%) [4]: 3% and 11%
Population Mitochondria Different-Phenotype (%) [4]: 0% and 8%
Population Mitotic Cells (%) [4]: 32% and 15%
Population Normal (%) [4]: 97% and 98%
Population Pyknosed Nuclei (%) [4]: 9% and 12%
Population Tubulin-Different-Phenotype (%) [4]: 1% and 4%
Total Cell Count [4]: 295 and 154
Population Apoptotic (%) [5]: 84% and 66%
Population Fragmented Nuclei (%) [5]: 20% and 16%
Population Healthy Nuclei (%) [5]: 71% and 78%
Population Hoechst High Intensity Objects (%) [5]: 0% and 2%
Population Membrane Permeable-Phenotype (%) [5]: 7% and 4%
Population Mitochondria Different-Phenotype (%) [5]: 4% and 2%
Population Mitotic Cells (%) [5]: 15% and 33%
Population Normal (%) [5]: 99% and 97%
Population Pyknosed Nuclei (%) [5]: 8% and 5%
Population Tubulin-Different-Phenotype (%) [5]: 4% and 2%
Total Cell Count [5]: 402 and 184
Population Apoptotic (%) [6]: 74% and 76%
Population Fragmented Nuclei (%) [6]: 16% and 18%
Population Healthy Nuclei (%) [6]: 71%
Population Hoechst High Intensity Objects (%) [6]: 3%
Population Membrane Permeable-Phenotype (%) [6]: 5% and 11%
Population Mitochondria Different-Phenotype (%) [6]: 2% and 6%
Population Mitotic Cells (%) [6]: 25% and 23%
Population Normal (%) [6]: 96%
Population Pyknosed Nuclei (%) [6]: 12% and 10%
Population Tubulin-Different-Phenotype (%) [6]: 3% and 4%
Total Cell Count [6]: 389 and 217

COCCNc1nc2ccc(C#CC3(O)CCCCC3)cc2n1-c1ccnc(N)n1
Population Apoptotic (%) [1]: 53.85% and 25%
Population Fragmented Nuclei (%) [1]: 1.38% and 4.59%
Population Healthy Nuclei (%) [1]: 91.46% and 77.06%
Population Hoechst High Intensity Objects (%) [1]: 0%
Population Membrane Permeable-Phenotype (%) [1]: 0.9% and 4.76%
Population Mitochondria Different-Phenotype (%) [1]: 0% and 4.76%
Population Mitotic Cells (%) [1]: 46.15% and 75%
Population Normal (%) [1]: 100%
Population Pyknosed Nuclei (%) [1]: 7.16% and 18.35%
Population Tubulin-Different-Phenotype (%) [1]: 0.6% and 0%
Population Apoptotic (%) [2]: 38.46% and 41.03%
Population Fragmented Nuclei (%) [2]: 1.89% and 3.8%
Population Healthy Nuclei (%) [2]: 82.78% and 75%
Population Hoechst High Intensity Objects (%) [2]: 0%
Population Membrane Permeable-Phenotype (%) [2]: 8.26% and 7.25%
Population Mitotic Cells (%) [2]: 61.54% and 58.97%
Population Normal (%) [2]: 100%
Population Pyknosed Nuclei (%) [2]: 15.33% and 21.2%
Population Tubulin-Different-Phenotype (%) [2]: 15.38% and 10.87%
Total Cell Count [2]: 424 and 184
Population Apoptotic (%) [3]: 34.62% and 40%
Population Fragmented Nuclei (%) [3]: 0.86% and 3.12%
Population Healthy Nuclei (%) [3]: 87.96% and 85.16%
Population Hoechst High Intensity Objects (%) [3]: 0%
Population Membrane Permeable-Phenotype (%) [3]: 0.49% and 4.59%
Population Mitochondria Different-Phenotype (%) [3]: 0.24% and 2.75%
Population Mitotic Cells (%) [3]: 65.38% and 60%
Population Normal (%) [3]: 100%
Population Pyknosed Nuclei (%) [3]: 11.18% and 11.72%
Population Tubulin-Different-Phenotype (%) [3]: 0.73% and 0%
Population Apoptotic (%) [4]: 27.97% and 41.07%
Population Fragmented Nuclei (%) [4]: 1.32% and 3.03%
Population Healthy Nuclei (%) [4]: 76.5% and 68.69%
Population Hoechst High Intensity Objects (%) [4]: 0%
Population Membrane Permeable-Phenotype (%) [4]: 2.7% and 6.62%
Population Mitotic Cells (%) [4]: 72.03% and 58.93%
Population Normal (%) [4]: 100%
Population Pyknosed Nuclei (%) [4]: 22.18% and 28.28%
Population Tubulin-Different-Phenotype (%) [4]: 15.72% and 8.82%
Total Cell Count [4]: 532 and 198
Population Apoptotic (%) [5]: 38.1% and 52%
Population Fragmented Nuclei (%) [5]: 2.24% and 2.58%
Population Healthy Nuclei (%) [5]: 88.37% and 84.54%
Population Hoechst High Intensity Objects (%) [5]: 0%
Population Membrane Permeable-Phenotype (%) [5]: 0.63% and 0.61%
Population Mitochondria Different-Phenotype (%) [5]: 0% and 2.44%
Population Mitotic Cells (%) [5]: 61.9% and 48%
Population Normal (%) [5]: 100%
Population Pyknosed Nuclei (%) [5]: 9.4% and 12.89%
Population Tubulin-Different-Phenotype (%) [5]: 1.14% and 1.22%
Population Apoptotic (%) [6]: 45.97% and 47.78%
Population Fragmented Nuclei (%) [6]: 2.08% and 1.2%
Population Healthy Nuclei (%) [6]: 81.79% and 62.65%
Population Hoechst High Intensity Objects (%) [6]: 0%
Population Membrane Permeable-Phenotype (%) [6]: 2.38% and 2.56%
Population Mitotic Cells (%) [6]: 54.03% and 52.22%
Population Normal (%) [6]: 100%
Population Pyknosed Nuclei (%) [6]: 16.12% and 36.14%
Population Tubulin-Different-Phenotype (%) [6]: 13.35% and 7.69%
